Results published in ChEMBL document CHEMBL1255304, “In vitro phenotypic susceptibility of human immunodeficiency virus type 2 clinical isolates to protease inhibitors” (Antimicrob Agents Chemother, 2008).

Assays:
[1] = system: Human immunodeficiency virus 2; test: Antiviral activity against HIV 2 subtype H expressing 10I-34E-40P-41Y-60H-63N-70T-73G-82F-89L-92E protease gene sequence from HIV2 infected patient plasma and PBMC obtained at T1 during compound treatment measured after 13 months; format: functional, organism-based; conditions: Human immunodeficiency virus 2, subtype H
Summary of the method: (§1)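 Virus isolated by PBMC coculture from patient samples taken before (T0) or during (T1, T2) protease inhibitor exposure, with protease genes sequenced from plasma and PBMC isolates. Susceptibility was tested in the ANRS PBMC assay, and the 50% inhibitory concentration (IC50) was reported.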

[2] = system: Human immunodeficiency virus 2; test: Antiviral activity against HIV 2 subtype A clinical isolate expressing 14H-17D-43T-68N/D protease gene sequence from HIV2 infected patient plasma and PBMC obtained before compound treatment measured after 13 months; format: functional, organism-based; conditions: Human immunodeficiency virus 2, subtype A; summary of the method: as §1
[3] = system: Human immunodeficiency virus 2; test: Antiviral activity against HIV 2 subtype A clinical isolate expressing 5L/F-14Y/H-17G/D-43T-54I/M-62V/A-70R/K-71I protease gene sequence from HIV2 infected patient plasma and PBMC obtained at T1 during compound treatment measured after 13 months; format: functional, organism-based; conditions: Human immunodeficiency virus 2, subtype A; summary of the method: as §1
[4] = system: Human immunodeficiency virus 2; test: Antiviral activity against HIV 2 subtype A clinical isolate expressing 14H-60K/N-65E protease gene sequence from HIV2 infected patient plasma and PBMC obtained before compound treatment measured after 13 months; format: functional, organism-based; conditions: Human immunodeficiency virus 2, subtype A; summary of the method: as §1
[5] = system: Human immunodeficiency virus 2; test: Antiviral activity against HIV 2 subtype A clinical isolate expressing 54M-65E-71I-74N-90M protease gene sequence from HIV2 infected patient plasma and PBMC obtained at T1 during compound treatment measured after 13 months; format: functional, organism-based; conditions: Human immunodeficiency virus 2, subtype A; summary of the method: as §1
[6] = system: Human immunodeficiency virus 2; test: Antiviral activity against HIV 2 subtype A clinical isolate expressing 10I-17D-40D-43I-46V-66V/A-70R/K protease gene sequence from HIV2 infected patient plasma and PBMC obtained before compound treatment measured after 13 months; format: functional, organism-based; conditions: Human immunodeficiency virus 2, subtype A; summary of the method: as §1
[7] = system: Human immunodeficiency virus 2; test: Antiviral activity against HIV 2 subtype A clinical isolate expressing 10I-17D-40D-43I-45K/R-46V-54M-64I/V-69K/R-71V/I-90M protease gene sequence from HIV2 infected patient plasma and PBMC obtained at T1 during compound treatment measured after 13 months; format: functional, organism-based; conditions: Human immunodeficiency virus 2, subtype A; summary of the method: as §1
[8] = system: Human immunodeficiency virus 2; test: Antiviral activity against HIV 2 subtype A clinical isolate expressing 14H-40D-70K-72R/K-91T/S protease gene sequence from HIV2 infected patient plasma and PBMC obtained before compound treatment measured after 13 months; format: functional, organism-based; conditions: Human immunodeficiency virus 2, subtype A; summary of the method: as §1
[9] = system: Human immunodeficiency virus 2; test: Antiviral activity against HIV 2 subtype A clinical isolate expressing 10I-40D-43I-70K-82F-84V-85L-89V-90M-91T/L-98N/K protease gene sequence from HIV2 infected patient plasma and PBMC obtained at T1 during compound treatment measured after 13 months; format: functional, organism-based; conditions: Human immunodeficiency virus 2, subtype A; summary of the method: as §1
[10] = system: Human immunodeficiency virus 2; test: Antiviral activity against HIV 2 subtype A clinical isolate expressing 10V/I-40D-43I-56V-70K-82F-84V-89V-90M protease gene sequence from HIV2 infected patient plasma and PBMC obtained at T2 during compound treatment measured after 3 months; format: functional, organism-based; conditions: Human immunodeficiency virus 2, subtype A; summary of the method: as §1
[11] = system: Human immunodeficiency virus 2; test: Antiviral activity against HIV 2 subtype B clinical isolate expressing 14Y-61N-99L protease gene sequence from HIV2 infected patient plasma and PBMC obtained before compound treatment measured after 13 months; format: functional, organism-based; conditions: Human immunodeficiency virus 2, subtype B\r\n; summary of the method: as §1
[12] = system: Human immunodeficiency virus 2; test: Antiviral activity against HIV 2 subtype B clinical isolate expressing 14Y-19P-33I-61N-71I-75M-84V-90M protease gene sequence from HIV2 infected patient plasma and PBMC obtained at T1 during compound treatment measured after 13 months; format: functional, organism-based; conditions: Human immunodeficiency virus 2, subtype B\r\n; summary of the method: as §1
[13] = system: Human immunodeficiency virus 2; test: Antiviral activity against HIV 2 subtype B clinical isolate expressing 14Y-19P-61N-64V-71I-90M-95I protease gene sequence from HIV2 infected patient plasma and PBMC obtained at T2 during compound treatment measured after 3 months; format: functional, organism-based; conditions: Human immunodeficiency virus 2, subtype B\r\n; summary of the method: as §1
[14] = system: Human immunodeficiency virus 2; test: Antiviral activity against HIV 2 subtype B clinical isolate expressing 12T-14Y-19P-40N-41D-61N-62I-96S-99L protease gene sequence from HIV2 infected patient plasma and PBMC obtained before compound treatment measured after 13 months; format: functional, organism-based; conditions: Human immunodeficiency virus 2, subtype B\r\n; summary of the method: as §1
[15] = system: Human immunodeficiency virus 2; test: Antiviral activity against HIV 2 subtype B clinical isolate expressing 12Q-14R-17G/D-19P-61N-62I-92A protease gene sequence from HIV2 infected patient plasma and PBMC obtained before compound treatment measured after 13 months; format: functional, organism-based; conditions: Human immunodeficiency virus 2, subtype B\r\n; summary of the method: as §1
[16] = system: Human immunodeficiency virus 2; test: Antiviral activity against Human immunodeficiency virus type 2 (ISOLATE ROD) after 13 months; format: functional, organism-based; conditions: Human immunodeficiency virus 2, ISOLATE ROD
Summary of the method: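 Reference strain ROD was tested in the ANRS PBMC assay alongside the clinical isolates, and the 50% inhibitory concentration (IC50) was reported.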

[17] = (§2) Antiviral activity against Human immunodeficiency virus type 1 (BRU ISOLATE) after […]; format: functional; conditions: Human immunodeficiency virus 1
[18] = system: Human immunodeficiency virus type 1 (BRU ISOLATE); test: as §2; format: functional
[19] = system: Human immunodeficiency virus 2; test: Antiviral activity against HIV 2 subtype H expressing 10I-40P-41Y-60H-63N-70T-73G-89L-92E protease gene sequence from HIV2 infected patient plasma and PBMC obtained before compound treatment measured after 13 months; format: functional, organism-based; conditions: Human immunodeficiency virus 2, subtype H; summary of the method: as §1

| SMILES | IC50 [1] [nM] | IC90 [1] [nM] | IC50 [2] [nM] | IC90 [2] [nM] | IC50 [3] [nM] | IC90 [3] [nM] | IC50 [4] [nM] | IC90 [4] [nM] | IC50 [5] [nM] | IC90 [5] [nM] | IC50 [6] [nM] | IC90 [6] [nM] | IC50 [7] [nM] | IC90 [7] [nM] | IC50 [8] [nM] | IC90 [8] [nM] | IC50 [9] [nM] | IC90 [9] [nM] | IC50 [10] [nM] | IC90 [10] [nM] | also measured |
| --- | --- | --- | --- | --- | --- | --- | --- | --- | --- | --- | --- | --- | --- | --- | --- | --- | --- | --- | --- | --- | --- |
| CC(C)CN(C[C@@H](O)[C@H](Cc1ccccc1)NC(=O)O[C@H]1CCOC1)S(=O)(=O)c1ccc(N)cc1 [AMPRENAVIR] | 10000 | 82000 | 600 | 3800 | 4400 | 13000 | 900 | 6800 | 4000 | 60000 | 400 | 3500 | 9500 | 31000 | 300 | 1600 | 12000 | 96000 | 12000 | 95000 | IC50 [11]: 600 nM; IC90 [11]: 4600 nM; IC50 [12]: 14000 nM; IC90 [12]: 110000 nM; IC50 [13]: 17000 nM; IC90 [13]: 140000 nM; IC50 [14]: 400 nM; IC90 [14]: 2400 nM; IC50 [15]: 400 nM; IC90 [15]: 2800 nM; IC50 [16]: 600 nM; IC90 [16]: 4600 nM; IC50 [17]: 20 nM; IC90 [18]: 200 nM; IC50 [19]: 900 nM; IC90 [19]: 2700 nM |
| Cc1c(O)cccc1C(=O)N[C@@H](CSc1ccccc1)[C@H](O)CN1C[C@H]2CCCC[C@H]2C[C@H]1C(=O)NC(C)(C)C [NELFINAVIR] | 9000 | 24000 | 30 | 300 | 14000 | 110000 | 60 | 800 | 3800 | 53000 | 50 | 400 | 1200 | 15000 | 200 | 400 | > 17600 | > 17600 | 10000 | 81000 | IC50 [11]: 200 nM; IC90 [11]: 1000 nM; IC50 [12]: 14000 nM; IC90 [12]: 107000 nM; IC50 [13]: > 17600 nM; IC90 [13]: > 17600 nM; IC50 [14]: 60 nM; IC90 [14]: 200 nM; IC50 [15]: 40 nM; IC90 [15]: 800 nM; IC50 [16]: 50 nM; IC90 [16]: 900 nM; IC50 [17]: 2 nM; IC90 [17]: 100 nM; IC50 [19]: 40 nM; IC90 [19]: 300 nM |
| CC(C)(C)NC(=O)[C@@H]1C[C@@H]2CCCC[C@@H]2CN1C[C@@H](O)[C@H](Cc1ccccc1)NC(=O)[C@H](CC(N)=O)NC(=O)c1ccc2ccccc2n1 [SAQUINAVIR] | 7300 | 31000 | < 6 | < 6 | > 12500 | > 12500 | 5 | 50 | > 12500 | > 12500 | 2 | 20 | 90 | 700 | 5 | 20 | 6400 | 51000 | 22000 | 180000 | IC50 [11]: 14000 nM; IC90 [11]: 82000 nM; IC50 [12]: 8200 nM; IC90 [12]: 65000 nM; IC50 [13]: 6700 nM; IC90 [13]: 52000 nM; IC50 [14]: 7 nM; IC90 [14]: 20 nM; IC50 [15]: 60 nM; IC90 [15]: 300 nM; IC50 [16]: 10 nM; IC90 [16]: 90 nM; IC50 [17]: 10 nM; IC90 [17]: 40 nM; IC50 [19]: 30 nM; IC90 [19]: 300 nM |
| CCC[C@@]1(CCc2ccccc2)CC(O)=C([C@H](CC)c2cccc(NS(=O)(=O)c3ccc(C(F)(F)F)cn3)c2)C(=O)O1 [TIPRANAVIR] | 7300 | 16000 | 300 | 2200 | 6700 | 26000 | 300 | 2500 | 4700 | 14000 | 300 | 2700 | 4100 | 23000 | 400 | 4200 | 2800 | 16000 | 4800 | 29000 | IC50 [11]: 400 nM; IC90 [11]: 1700 nM; IC50 [12]: 4800 nM; IC90 [12]: 17000 nM; IC50 [13]: 4000 nM; IC90 [13]: 12000 nM; IC50 [14]: 400 nM; IC90 [14]: 3000 nM; IC50 [15]: 300 nM; IC90 [15]: 2600 nM; IC50 [16]: 400 nM; IC90 [16]: 3500 nM; IC50 [17]: 50 nM; IC90 [17]: 400 nM; IC50 [19]: 400 nM; IC90 [19]: 800 nM |
